{"data": "Measurements from different studies", "SLC2A9": "Solute carrier family 2, facilitated glucose transporter member 9 (SLC2A9, Homo sapiens, UniProt Q9NRM0)", "note": "Protocols differ between the studies behind these lines."}
{"Structure (SMILES)": "N=c1c[n+](N2CCOCC2)[n-]o1", "target": "NAD-dependent protein deacetylase sirtuin-1 (SIRT1, Homo sapiens, UniProt Q96EB6)", "test": "enzyme activity, inhibitor", "measurement": "IC50", "value": "7 µM"}
{"Structure (SMILES)": "O=C(c1ccc(OCCN2CCCCC2)cc1)c1c(-c2ccc(O)cc2)sc2cc(O)ccc12", "target": "Protein disulfide-isomerase (P4HB, Homo sapiens, UniProt P07237)", "test": "binding, SPR", "measurement": "Kd", "value": "29.7 nM"}
{"Structure (SMILES)": "Nc1ncnc2c1ncn2[C@@H]1O[C@H](COP(=O)(O)CP(=O)(O)OP(=O)(O)O)[C@@H](O)[C@H]1O", "target": "P2X purinoceptor 1 (P2RX1, Homo sapiens, UniProt P51575)", "test": "binding, radioligand", "measurement": "Kd", "value": "43 nM"}
{"Structure (SMILES)": "O=C(C=Cc1ccccc1)Nc1cc(-c2ccnc(N3CCC(O)CC3)c2)ccn1", "target": "Nuclear receptor subfamily 4immunitygroup A member 1 (NR4A1, Homo sapiens, UniProt P22736)", "test": "binding, SPR", "measurement": "Kd", "value": "121 nM"}
{"Structure (SMILES)": "COc1ccc(C[C@H]2COC(=O)[C@@H]2Cc2ccc(OCC(=O)Nc3ccc(C(=O)Nc4ccccc4N)cc3)c(OC)c2)cc1OC", "target": "Histone deacetylase 4 (HDAC4, Homo sapiens, UniProt P56524)", "test": "enzyme activity, inhibitor", "measurement": "IC50", "value": "> 10 µM"}
{"Structure (SMILES)": "CCCCCCCc1cc(O)cc(=O)o1", "target": "Aldo-keto reductase family 1 member C3 (AKR1C3, Homo sapiens, UniProt P42330)", "test": "enzyme activity, inhibitor", "measurement": "IC50", "value": "10.6 µM"}
{"Structure (SMILES)": "O=C1CCc2ccccc2O1", "target": "cah (Neisseria gonorrhoeae, UniProt Q50940)", "test": "enzyme activity, inhibitor, stopped-flow", "measurement": "Ki", "value": "25.8 µM"}
{"Structure (SMILES)": "CCOC(=O)/C=C/C(=O)[C@H](CC(C)C)NC(=O)[C@H](Cc1ccccc1)NC(=O)[C@H](Cc1ccccc1)N=[N+]=[N-] (mixture of isomers)", "target": "Procathepsin L (CTSL, Homo sapiens, UniProt P07711)", "test": "enzyme activity, inhibitor", "measurement": "IC50", "value": "0.13 µM"}
{"Structure (SMILES)": "Nc1ncnc2c1ncn2[C@@H]1O[C@H](CO)[C@@H](O)[C@H]1O", "target": "SLC2A9", "test": "transporter uptake, inhibitor, radiometric", "setting": "oocytes", "measurement": "IC50", "value": "> 4000 µM"}
{"Structure (SMILES)": "Cc1ccc2oc(=O)cc(NCCO)c2c1", "target": "Alpha-1B adrenergic receptor (Adra1b, Rattus norvegicus, UniProt P15823)", "test": "calcium signal, antagonist", "measurement": "IC50", "value": "178 µM"}
{"Structure (SMILES)": "Cn1c(=O)c2c(ncn2C)n(C)c1=O", "target": "SLC2A9", "test": "transporter uptake, inhibitor, radiometric", "setting": "oocytes", "measurement": "IC50", "value": "> 1000 µM"}
{"Structure (SMILES)": "N[C@@H](Cc1ccccc1)C(=O)O", "target": "Alkaline phosphatase, placental type (Homo sapiens, UniProt P05187)", "test": "enzyme activity, inhibitor", "measurement": "IC50", "value": "82.6 µM"}
